Results on 25 compounds are retold here after ChEMBL document CHEMBL5032493, “Synthesis and Evaluation of PPARδ Agonists That Promote Osteogenesis in a Human Mesenchymal Stem Cell Culture and in a Mouse Model of Human Osteoporosis” (J Med Chem, 2021).

The source made the active and inactive calls. No cut-off for these calls is given here.

Assay [1] deals with Mesenchymal stem cells. Put plainly: Induction of osteogenesis differentiation in human Mesenchymal stem cells at 10 uM incubated for 21 days by Alizarin Red S staining-based microscopic analysis. Format: functional, cell-based. The settings on record: time 21.0 day.
Assay [2] has as its system Mesenchymal stem cells. The assay can be described thus: Induction of adipogenesis differentiation in human Mesenchymal stem cells at 1 uM incubated for 21 days by […] staining-based microscopic analysis. Format: functional, cell-based. The settings on record: time 21.0 day.
The subject of assay [3] is Mesenchymal stem cells. The assay can be described thus: Induction of adipogenesis differentiation in human Mesenchymal stem cells at 10 uM incubated for 21 days by […] staining-based microscopic analysis. Format: functional, cell-based. The conditions noted are these: time 21.0 day.
The test system of assay [4] is Mesenchymal stem cells. The assay can be described thus: Induction of osteogenesis differentiation in human Mesenchymal stem cells at 1 uM incubated for 21 days by Alizarin Red S staining-based microscopic analysis. Format: functional, cell-based. The conditions noted are these: time 21.0 day.
For assay [5], the system named is Mesenchymal stem cells. Put plainly: Induction of osteogenesis differentiation in human Mesenchymal stem cells at 20 uM incubated for 21 days by Alizarin Red S staining-based microscopic analysis. Format: functional, cell-based. The conditions noted are these: time 21.0 day.
Assay [6] concerns Mesenchymal stem cells. The assay can be described thus: Induction of adipogenesis differentiation in human Mesenchymal stem cells at 20 uM incubated for 21 days by […] staining-based microscopic analysis. The conditions noted are these: time 21.0 day. Format: functional, cell-based.
Assay [7] deals with T1, Peroxisome proliferator-activated receptor alpha (Homo sapiens, UniProt Q07869).
T1 sequence (Q07869 whole entry): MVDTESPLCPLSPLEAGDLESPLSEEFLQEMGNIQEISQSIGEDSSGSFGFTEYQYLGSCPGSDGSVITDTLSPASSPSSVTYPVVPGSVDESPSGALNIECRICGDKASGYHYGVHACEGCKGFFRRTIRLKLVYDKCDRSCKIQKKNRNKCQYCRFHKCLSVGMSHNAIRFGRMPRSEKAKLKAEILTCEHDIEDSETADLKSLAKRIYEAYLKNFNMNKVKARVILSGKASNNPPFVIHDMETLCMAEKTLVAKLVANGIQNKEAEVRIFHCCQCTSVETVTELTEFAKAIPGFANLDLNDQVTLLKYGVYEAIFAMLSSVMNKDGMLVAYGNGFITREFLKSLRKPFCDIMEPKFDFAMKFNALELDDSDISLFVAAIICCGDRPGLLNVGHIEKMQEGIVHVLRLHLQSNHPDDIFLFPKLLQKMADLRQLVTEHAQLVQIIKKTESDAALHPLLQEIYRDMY
Put plainly: Agonist activity at human PPARalpha transfected in COS-7 cells assessed luciferase activity measured after 24 hrs by cell based luciferase transactivation assay. The conditions noted are these: read-out: EC50. In short, it runs like this:
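Transient transfection of COS-7 cells with human PPARα, PPARγ or PPARδ plus luciferase reporter; constitutive Renilla luciferase also read. Three or more independent experiments in triplicate (N ≥ 9).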

Assay [8] deals with T2, Peroxisome proliferator-activated receptor alpha (Homo sapiens) (UniProt Q07869).
T2 sequence (whole entry): T1 sequence (Q07869 whole entry)
Put plainly: Agonist activity at human PPARalpha transfected in COS-7 cells assessed maximum luciferase activity measured after 24 hrs by cell based luciferase transactivation assay relative to gemfibrozil. The settings on record: filed as agonist. In short, it runs like this:
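Transient transfection of COS-7 cells with human PPARα, PPARγ or PPARδ plus luciferase reporter; constitutive Renilla luciferase also read. […] Three or more independent experiments in triplicate (N ≥ 9).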

Consider `Cc1nc(-c2ccc(C(F)(F)F)c(F)c2)sc1CN(C(=O)OC(C)(C)C)c1ccc(/C=C/C(=O)O)cc1`, for which the result with Mesenchymal stem cells [1], in the assay on Mesenchymal stem cells [2] and in the assay on Mesenchymal stem cells [5] was inactive. Also, the outcome in the assay on Mesenchymal stem cells [3], with Mesenchymal stem cells [4] and in the assay on Mesenchymal stem cells [6] was Active.
Regarding `Cc1nc(-c2ccc(C(F)(F)F)cc2)sc1CN(Cc1sc(-c2ccc(C(F)(F)F)cc2)nc1C)c1ccc(/C=C/C(=O)O)cc1`, the result in the assay with Mesenchymal stem cells [1], in the assay with Mesenchymal stem cells [2] and with Mesenchymal stem cells [3] was inactive. Also, the result in the assay on Mesenchymal stem cells [4] was Active.
As for `Cc1nc(-c2ccc(C(F)(F)F)cc2)sc1CN(C)c1ccc(/C=C/C(=O)O)c(C(C)C)c1`, the result with Mesenchymal stem cells [1], in the assay on Mesenchymal stem cells [4] and in the assay with Mesenchymal stem cells [5] was Active. The result with Mesenchymal stem cells [2], in the assay on Mesenchymal stem cells [3] and in the assay with Mesenchymal stem cells [6] was inactive.
With `Cc1nc(-c2cccc(C(F)(F)F)c2)sc1CNc1ccc(/C=C/C(=O)O)cc1`, the result in the assay with Mesenchymal stem cells [1], with Mesenchymal stem cells [4] and in the assay on Mesenchymal stem cells [5] was inactive. Also, the result in the assay with Mesenchymal stem cells [2], with Mesenchymal stem cells [3] and in the assay on Mesenchymal stem cells [6] was Active.
As to `Cc1nn(-c2ccc(C(F)(F)F)cc2)nc1CN(C)c1ccc(/C=C/C(=O)O)cc1`, the outcome in the assay on Mesenchymal stem cells [1], in the assay on Mesenchymal stem cells [4] and in the assay with Mesenchymal stem cells [5] was Active. Moreover, the result in the assay on Mesenchymal stem cells [2], in the assay with Mesenchymal stem cells [3] and with Mesenchymal stem cells [6] was inactive.
As for `Cc1nc(-c2ccc(C(F)(F)F)c(F)c2)sc1CN(C)c1ccc(/C=C/C(=O)O)cc1`, the result in the assay on Mesenchymal stem cells [1], with Mesenchymal stem cells [2], in the assay with Mesenchymal stem cells [3] and with Mesenchymal stem cells [5] was inactive. The result with Mesenchymal stem cells [4] and in the assay with Mesenchymal stem cells [6] was Active.
Turning to `Cc1sc(-c2ccc(C(F)(F)F)cc2)nc1CN(C)c1ccc(/C=C/C(=O)O)cc1`, the outcome with Mesenchymal stem cells [1] and with Mesenchymal stem cells [4] was Active. In addition, the result in the assay with Mesenchymal stem cells [2], with Mesenchymal stem cells [3], in the assay with Mesenchymal stem cells [5] and with Mesenchymal stem cells [6] was inactive.
As to `COC(=O)/C=C/c1ccc(OCc2sc(-c3cccc(C(F)(F)F)c3)nc2C)cc1`, the result with Mesenchymal stem cells [2] was Active. Further, the result in the assay on Mesenchymal stem cells [4] was inactive.
With `Cc1nc(-c2cccc(C(F)(F)F)c2)sc1CN(C)c1ccc(/C=C/C(=O)O)cc1`, the result with Mesenchymal stem cells [1], in the assay on Mesenchymal stem cells [2] and with Mesenchymal stem cells [5] was inactive. Also, the outcome with Mesenchymal stem cells [3], in the assay with Mesenchymal stem cells [4] and with Mesenchymal stem cells [6] was Active.
Consider `Cc1nc(-c2ccccc2)sc1CNc1ccc(/C=C/C(=O)O)cc1`, for which the result in the assay with Mesenchymal stem cells [1] was inactive. In addition, the outcome in the assay on Mesenchymal stem cells [2], in the assay with Mesenchymal stem cells [3] and with Mesenchymal stem cells [4] was Active.
Consider `CCc1cc(N(C)Cc2sc(-c3ccc(C(F)(F)F)cc3)nc2C)ccc1/C=C/C(=O)O`, for which the outcome in the assay on Mesenchymal stem cells [1], with Mesenchymal stem cells [2], with Mesenchymal stem cells [3], in the assay with Mesenchymal stem cells [4], with Mesenchymal stem cells [5] and in the assay on Mesenchymal stem cells [6] was Active.
In the case of `Cc1ccc(C)c(OCCCC(C)(C)C(=O)O)c1` [GEMFIBROZIL], the EC50 (usually the concentration that produces a half-maximal response) in assay [7] stood at 11.8 µM. The compound also displayed an Emax in assay [8] of 110%.
Consider `Cc1cc(/C=C/C(=O)O)ccc1N(C)Cc1sc(-c2ccc(C(F)(F)F)cc2)nc1C`, for which the outcome with Mesenchymal stem cells [1], with Mesenchymal stem cells [4] and in the assay on Mesenchymal stem cells [5] was Active. Also, the outcome with Mesenchymal stem cells [2], in the assay on Mesenchymal stem cells [3] and in the assay on Mesenchymal stem cells [6] was inactive.
Turning to `CCCN(Cc1sc(-c2ccc(C(F)(F)F)cc2)nc1C)c1ccc(/C=C/C(=O)O)cc1`, the outcome with Mesenchymal stem cells [1], in the assay with Mesenchymal stem cells [3], in the assay on Mesenchymal stem cells [4] and in the assay on Mesenchymal stem cells [6] was Active. For the same compound, the outcome in the assay with Mesenchymal stem cells [2] and in the assay on Mesenchymal stem cells [5] was inactive.
With `CN(CCOc1ccc(CC2SC(=O)NC2=O)cc1)c1ccccn1` (stereo not drawn), the result in the assay on Mesenchymal stem cells [2] and in the assay with Mesenchymal stem cells [3] was Active. Also, the Emax in assay [8] was over 120%.
On to `Cc1nc(-c2ccccc2)sc1CSc1ccc(/C=C/C(=O)O)cc1`, for which the outcome in the assay with Mesenchymal stem cells [1] was inactive. Also, the outcome in the assay with Mesenchymal stem cells [2], in the assay with Mesenchymal stem cells [3] and with Mesenchymal stem cells [4] was Active.
For `Cc1nc(-c2cccc(C(F)(F)F)c2)sc1COc1ccc(/C=C/C(=O)O)cc1`, the result with Mesenchymal stem cells [2] and in the assay with Mesenchymal stem cells [4] was Active.
On to `Cc1nc(-c2cccc(C(F)(F)F)c2)sc1CSc1ccc(/C=C/C(=O)O)cc1`, for which the result in the assay with Mesenchymal stem cells [1], in the assay with Mesenchymal stem cells [2] and in the assay with Mesenchymal stem cells [5] was inactive. The outcome with Mesenchymal stem cells [3], in the assay on Mesenchymal stem cells [4] and in the assay with Mesenchymal stem cells [6] was Active.
Consider `Cc1nc(-c2ccccc2)sc1COc1ccc(/C=C/C(=O)O)cc1`, for which the result in the assay with Mesenchymal stem cells [1] and in the assay with Mesenchymal stem cells [4] was inactive. The outcome with Mesenchymal stem cells [2] and in the assay on Mesenchymal stem cells [3] was Active.
Consider `Cc1nn(-c2ccc(C(F)(F)F)cc2)nc1CNc1ccc(/C=C/C(=O)O)cc1`, for which the outcome with Mesenchymal stem cells [1], with Mesenchymal stem cells [2], in the assay on Mesenchymal stem cells [3], in the assay with Mesenchymal stem cells [4], in the assay on Mesenchymal stem cells [5] and with Mesenchymal stem cells [6] was Active.
For `Cc1nc(-c2ccc(C(F)(F)F)c(F)c2)sc1CNc1ccc(/C=C/C(=O)O)cc1`, the result with Mesenchymal stem cells [1], with Mesenchymal stem cells [2] and in the assay with Mesenchymal stem cells [5] was inactive. For the same compound, the result with Mesenchymal stem cells [3], with Mesenchymal stem cells [4] and in the assay with Mesenchymal stem cells [6] was Active.
Consider `Cc1nc(-c2ccccc2)sc1CN(C)c1ccc(/C=C/C(=O)O)cc1`, for which the result in the assay with Mesenchymal stem cells [1], in the assay on Mesenchymal stem cells [2] and in the assay on Mesenchymal stem cells [5] was inactive. Moreover, the result in the assay on Mesenchymal stem cells [3], in the assay with Mesenchymal stem cells [4] and with Mesenchymal stem cells [6] was Active.
Take `COC(=O)/C=C/c1ccc(OCc2sc(-c3ccc(C(F)(F)F)cc3)nc2C)cc1`: the result in the assay on Mesenchymal stem cells [2] was Active. Besides, the outcome in the assay on Mesenchymal stem cells [4] was inactive.
On to `CCN(Cc1sc(-c2ccc(C(F)(F)F)cc2)nc1C)c1ccc(/C=C/C(=O)O)cc1`, for which the result in the assay with Mesenchymal stem cells [1], with Mesenchymal stem cells [2], with Mesenchymal stem cells [3], with Mesenchymal stem cells [4], with Mesenchymal stem cells [5] and in the assay on Mesenchymal stem cells [6] was Active.
For `Cc1nc(-c2ccc(C(F)(F)F)cc2)sc1CN(c1ccc(/C=C/C(=O)O)cc1)C(C)C`, the result in the assay with Mesenchymal stem cells [1], in the assay with Mesenchymal stem cells [4] and with Mesenchymal stem cells [5] was Active. In addition, the outcome in the assay on Mesenchymal stem cells [2], in the assay with Mesenchymal stem cells [3] and with Mesenchymal stem cells [6] was inactive.
